From PubChem
PfM18AAP inh-1 – blocks P. falciparum M18 aspartyl aminopeptidase | recombinant PfM18AAP, H-Glu-NHMec fluorogenic cleavage | inhibition, % at 7.35 µM | actives 1.2% (n = 290,000);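 active = inhibition above the campaign mean inhibition over all tested compounds plus 3 SD, cut at about 28% in these data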;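 also: 0% = plate median of test compound wells and 100% = 2 mM ZnCl2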
VIM-2 inhibitor – inhibitors of Pseudomonas aeruginosa VIM-2 metallo-beta-lactamase; inhibition, % at 5.6 µM; purified VIM-2, nitrocefin hydrolysis, epi-absorbance fluorescence; actives 0.89% (n = 290,000);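 active = inhibition above the mean of all tested compounds plus 3 SD, cutoff set per screening run, cut at about 7.5% in these data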;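 also: red hydrolysis product quenches plate fluorescence so inhibitors raise well fluorescence; 0% = enzyme with DMSO and 100% = DMSO without enzyme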
IMP-1 inhibitor – blocks Pseudomonas aeruginosa IMP-1 metallo-beta-lactamase; actives 0.45% (n = 290,000); inhibition, % at 5.6 µM; AID 1556; purified IMP-1, nitrocefin hydrolysis, epi-absorbance fluorescence;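 active = inhibition above the mean plus 3 SD of all compounds in the same screening run, cut at about 4.5% in these data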;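 also: 0% = IMP-1 with DMSO and 100% = DMSO wells lacking enzyme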
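Material – recombinant IMP-1 enzyme, purified · Amount – IMP-1 0.2 nM before substrate addition · Medium – HEPES buffer pH 7.1 with ZnSO4 and Brij 35 · Timing – 25 °C, 15 min preincubation, 25 min reaction · Measured by – plate fluorescence quenching by hydrolysis product, ex 480/em 530 nm · Read-out – percent enzyme inhibition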
HGIII-sPLA2 inh – Inhibits HGIII-sPLA2 liposome hydrolysis, primary screen; QFRET BODIPY PC-A2 liposome hydrolysis, fluorescence; inhibition, % at 12.2 µM; actives 0.56% (n = 370,000); AID 743126;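 active = inhibition above mean plus 3 SD of compounds lying within the high and low control bounds, cut at about 19% in these data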;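 also: 0% = median of test compound wells and 100% = no enzyme DMSO wells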
PfM18AAP inh-2 – confirmation of Plasmodium falciparum M18 aspartyl aminopeptidase inhibitors. shares compounds with PfM18AAP inh-1. recombinant PfM18AAP, H-Glu-NHMec fluorogenic cleavage. inhibition, % at 7.35 µM. actives 28% (n = 2,400);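 active = mean inhibition over replicate wells above the hit cutoff set for the earlier primary screen, cut at about 29% in these data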;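 also: 0% = median of test compound wells and 100% = 2 mM ZnCl2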
CTSL1 counter – Cathepsin L (human) inhibition, confirmation; 2,400 tested, under 10 active; purified cathepsin L1, Z-Leu-Arg-MCA fluorescence; inhibition, % at 5.96 µM; AID 2178; shares compounds with PfM18AAP inh-1;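 active = average inhibition across replicates above the hit cutoff set in the earlier primary screen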;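 also: 0% = median of test compound wells and 100% = Z-Phe-Ala-diazomethylketone 1 µM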
Target sequence (P07711 whole entry, looked up): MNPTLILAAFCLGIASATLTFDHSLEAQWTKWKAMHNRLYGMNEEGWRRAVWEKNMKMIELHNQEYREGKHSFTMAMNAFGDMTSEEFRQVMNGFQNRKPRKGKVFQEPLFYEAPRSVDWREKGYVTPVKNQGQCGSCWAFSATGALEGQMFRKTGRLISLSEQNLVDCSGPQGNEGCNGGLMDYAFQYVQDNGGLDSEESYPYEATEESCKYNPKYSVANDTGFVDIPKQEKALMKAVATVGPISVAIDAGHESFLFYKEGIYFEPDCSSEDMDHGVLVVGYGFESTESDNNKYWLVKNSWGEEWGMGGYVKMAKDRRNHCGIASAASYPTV
The depositor's hits bear a star. The list is not random: actives were taken first. Their share in the collection is about 2.4%.

Screening O=C(COC(=O)/C=C/c1ccccc1Cl)NC1CC1 returned HGIII-sPLA2 inh -3.5.
`CCC[C@H]1[C@@H](OC(=O)NCc2ccc(Cl)c(Cl)c2)CC[C@@]23CCCN2C(=O)CCC[C@@H]13` gave HGIII-sPLA2 inh 2.3.
Screening O=C1c2c(-c3ccc(Br)cc3)noc2CCN1Cc1cn(Cc2cccnc2)nn1 returned HGIII-sPLA2 inh -2.4.
CCOC(=O)CSc1nnc(-c2cc(OC)c(OC)c(OC)c2)o1 was read as PfM18AAP inh-1 -2.7, VIM-2 inhibitor -1.1, IMP-1 inhibitor 0.1 and HGIII-sPLA2 inh 2.3.
For COc1ccc(N2CCN(CCNS(=O)(=O)c3cccs3)CC2)cc1 the results were HGIII-sPLA2 inh 3.1.
Cc1cccc(Nc2nc(-c3ccc(O)c(O)c3)cs2)n1 was read as PfM18AAP inh-1 54.5*, VIM-2 inhibitor 0.6, IMP-1 inhibitor -2.5, HGIII-sPLA2 inh 5.0, PfM18AAP inh-2 27.8 and CTSL1 counter -4.5.
`COC(=O)c1c(NC(=O)CCl)sc(C(=O)N2CCOCC2)c1C` gave PfM18AAP inh-1 -0.1, VIM-2 inhibitor -0.1, IMP-1 inhibitor -0.9 and HGIII-sPLA2 inh 7.8.
O=C(c1ccccc1F)N1CCCC(C(=O)N2CCc3ccccc3C2)C1 (centres undefined) was read as PfM18AAP inh-1 -0.4, VIM-2 inhibitor -0.8, IMP-1 inhibitor -1.9 and HGIII-sPLA2 inh 6.1.
S=c1[nH]c(-c2ccccc2)cn1-c1ccccc1 was read as PfM18AAP inh-1 45.9*, VIM-2 inhibitor -3.7, IMP-1 inhibitor -1.4, HGIII-sPLA2 inh 18.4, PfM18AAP inh-2 34.6* and CTSL1 counter -2.1.
`Cc1cc(C)c2c(N)c(C(=O)NCc3ccco3)sc2n1` gave PfM18AAP inh-1 35.6*, VIM-2 inhibitor 6.3, IMP-1 inhibitor -4.1, HGIII-sPLA2 inh 5.2, PfM18AAP inh-2 -55.4 and CTSL1 counter -4.0.
Screening CCOC(=O)Cc1csc(NC(=O)NC2(C(F)(F)F)Oc3ccc(Cl)cc3O2)n1 (centres undefined) returned PfM18AAP inh-1 96.5*, VIM-2 inhibitor -3.5, IMP-1 inhibitor -4.7, HGIII-sPLA2 inh 4.6, PfM18AAP inh-2 73.2* and CTSL1 counter -1.5.
NC(=O)c1cc([N+](=O)[O-])ccc1NCc1cccnc1 was read as PfM18AAP inh-1 0.2, VIM-2 inhibitor -0.2, IMP-1 inhibitor -2.2 and HGIII-sPLA2 inh -0.2.
For CCN(CC)S(=O)(=O)c1ccc(NN)nc1 the results were PfM18AAP inh-1 44.6*, VIM-2 inhibitor -7.3, IMP-1 inhibitor -3.8, HGIII-sPLA2 inh -8.4, PfM18AAP inh-2 41.2* and CTSL1 counter -2.2.
Cc1ccnc(Nc2nc(-c3ccc(O)c(O)c3)cs2)c1 was read as PfM18AAP inh-1 62.3*, VIM-2 inhibitor -1.5, IMP-1 inhibitor -1.5, HGIII-sPLA2 inh 12.3, PfM18AAP inh-2 46.6* and CTSL1 counter -1.2.
COc1ccccc1N1CCN(Cc2cc3c(cc2[N+](=O)[O-])OCO3)CC1 was read as PfM18AAP inh-1 31.8*, VIM-2 inhibitor -2.5, IMP-1 inhibitor -1.6, HGIII-sPLA2 inh 1.3, PfM18AAP inh-2 -24.8 and CTSL1 counter 3.8.
Screening CCN(CC)C(=O)CSc1n[nH]c(=O)n1CCc1ccccc1 returned PfM18AAP inh-1 -7.3, VIM-2 inhibitor 0.2, IMP-1 inhibitor -1.6 and HGIII-sPLA2 inh -2.2.
O=S1(=O)C[C@H](N2CCCC2)[C@@H](COCc2ccccc2)N1 was read as HGIII-sPLA2 inh 5.8.
Screening Cc1ccccc1CN1C(=O)CSCC1(C)C(=O)NC(C)C (centres undefined) returned HGIII-sPLA2 inh 4.3.
S=c1[nH]nc(-c2cccnc2)n1/N=C/c1ccc(Br)s1 was read as PfM18AAP inh-1 -8.2, VIM-2 inhibitor 1.4, IMP-1 inhibitor 0.2 and HGIII-sPLA2 inh 7.8.
For CNc1ccc(Cl)nn1 the results were PfM18AAP inh-1 -15.3, VIM-2 inhibitor 1.2, IMP-1 inhibitor 0.4 and HGIII-sPLA2 inh 2.9.
COc1ccc(-c2oc(=O)c3cc(OC)c(OC)cc3c2C#C[C@]2(O)CC[C@H]3[C@@H]4CCc5cc(OC)ccc5[C@H]4CC[C@@]32C)cc1 was read as HGIII-sPLA2 inh 5.1.
For N#Cc1c(N2C(=O)Nc3ccccc3N2O)sc2c1CCCCCC2 the results were PfM18AAP inh-1 34.9*, VIM-2 inhibitor 5.3, IMP-1 inhibitor 0.5, HGIII-sPLA2 inh -1.3, PfM18AAP inh-2 -40.9 and CTSL1 counter 8.1.
`Cc1cccc(C)c1NC(=S)NCCc1ccc(O)c(O)c1` gave PfM18AAP inh-1 73.0*, VIM-2 inhibitor -4.5, IMP-1 inhibitor -3.1, HGIII-sPLA2 inh 15.4, PfM18AAP inh-2 50.1* and CTSL1 counter -6.6.
For Cc1ccc(NS(=O)(=O)c2cc([N+](=O)[O-])ccc2NNC(=S)Nc2cc(C)ccc2C)c(C)c1 the results were PfM18AAP inh-1 39.2*, VIM-2 inhibitor 1.0, IMP-1 inhibitor -1.6, HGIII-sPLA2 inh -34.2, PfM18AAP inh-2 38.6* and CTSL1 counter 0.2.
Cn1c(=O)c2cc(NC(=O)CCc3cccnc3)ccc2n1Cc1ccc(F)cc1 was read as HGIII-sPLA2 inh -1.2.
Screening COc1ccc(OC)c(/C=N/Nc2nncn2/N=C/c2cc(OC)ccc2OC)c1 returned PfM18AAP inh-1 51.1*, VIM-2 inhibitor -2.1, IMP-1 inhibitor -1.6, HGIII-sPLA2 inh 1.0, PfM18AAP inh-2 -43.8 and CTSL1 counter 0.5.
`CC(=O)N1CCN(S(=O)(=O)c2cccc(C(=O)NNC(=O)Cn3nc(C)cc3C)c2)CC1` gave HGIII-sPLA2 inh -0.6.
CCOC(=O)C1=NOC(C(=O)NC2CCCC2)(C(=O)c2ccc(OC)cc2)C1 (centres undefined) was read as HGIII-sPLA2 inh 7.2.
`CC1CCC2(CC1)NC(=S)N(c1ccccc1)N2` (centres undefined) gave PfM18AAP inh-1 44.9*, VIM-2 inhibitor -3.6, IMP-1 inhibitor -2.4, HGIII-sPLA2 inh 8.3, PfM18AAP inh-2 -24.4 and CTSL1 counter 1.7.
For CCOC(=O)Cc1csc(NC(=O)NC2(C(F)(F)F)Oc3ccccc3O2)n1 the results were PfM18AAP inh-1 90.1*, VIM-2 inhibitor -1.4, IMP-1 inhibitor -2.3, HGIII-sPLA2 inh -2.4, PfM18AAP inh-2 67.6* and CTSL1 counter 0.6.
`O=C(N/N=C/c1sc(=O)[nH]c1-[n+]1ccc2ccccc2c1)c1ccccc1[O-]` gave PfM18AAP inh-1 32.0*, VIM-2 inhibitor -8.1, IMP-1 inhibitor -3.1, HGIII-sPLA2 inh -30.6, PfM18AAP inh-2 -19.7 and CTSL1 counter 3.3.
`CN1[C@@H](COCc2ccccc2)C=CS1(=O)=O` gave HGIII-sPLA2 inh 7.2.
For Cc1ccc(C)c(NC(=S)NCc2ccccc2)c1 the results were PfM18AAP inh-1 0.8, VIM-2 inhibitor -0.9, IMP-1 inhibitor -1.1 and HGIII-sPLA2 inh 13.0.
